Assay results pooled from the literature.
Protocols differ between the studies behind these lines.
CASP7: Caspase-7 (CASP7, Homo sapiens, UniProt P55210)
glgA: glgA (Escherichia coli, UniProt P0A6U8)

SMILES | target | assay | system | conditions | measurement | result
CN(C)C(=O)COC(=O)Cc1ccc(OC(=O)c2ccc(NC(=N)N)cc2)cc1 | CASP7 | enzyme activity, inhibitor | – | 10 µM | inhibition | 0%
Nc1ncc(-c2nc(N3CCOCC3)nc(N3CCOCC3)n2)c(C(F)F)n1 | 5-hydroxytryptamine receptor 1B (Htr1b, Rattus norvegicus, UniProt P28564) | cell-free assay, radioligand | – | 10 µM | remaining signal | 115%
OC[C@H]1NC[C@@H](O)[C@@H]1O | glgA | enzyme activity, inhibitor | – | 500 µM | activity vs control | 72%
Cc1nn(C)cc1-c1nc2c(N3CCN(Cc4ccc(Cl)cc4)CC3)c(Cl)cnc2[nH]1 | Dual specificity testis-specific protein kinase 1 (TESK1, Homo sapiens, UniProt Q15569) | binding, competition with immobilised ligand | – | 1 µM | remaining binding | 87%
CC(=O)N[C@@H](CC(=O)O)C(=O)N[C@@H](CC(N)=O)C(=O)N[C@@H](CC(C)C)C(=O)N[C@H](C=O)CC(=O)O | CASP7 | enzyme activity, inhibitor | – | 50 nM | inhibition | 43%
Nc1ncnc2c1ncn2[C@@H]1O[C@H](COP(=O)(O)OP(=O)(O)O[C@H]2O[C@H](CO)[C@@H](O)[C@H](O)[C@H]2O)[C@@H](O)[C@H]1O | glgA | enzyme activity, substrate | – | – | Km | 420 µM
N=C(N)c1ccc2cc(OC(=O)c3ccc(N=C(N)N)cc3)ccc2c1 | Ubiquitin carboxyl-terminal hydrolase isozyme L3 (UCHL3, Homo sapiens, UniProt P15374) | enzyme activity, inhibitor | – | 10 µM | inhibition | 6%
C#Cc1n[nH]c2c(-c3cn(C(C)c4ccccn4)c(=O)[nH]c3=O)cc(F)cc12 (stereo not shown) | Phosphatidylinositol 4,5-bisphosphate 3-kinase catalytic subunit gamma isoform (PIK3CG, Homo sapiens, UniProt P48736) | enzyme activity, inhibitor | – | 1 µM | inhibition | 14.7%
CCN(CC)CCCC[C@H](NC(=O)[C@H](CC(C)C)NC(=O)[C@H](C)NC(=O)[C@H](Cc1ccccc1)NC(=O)c1ccc(C(C)(C)C)cc1)C(=O)N[C@@H](CO)C(=O)OC | CREB-binding protein (CREBBP, Homo sapiens, UniProt Q92793) | thermal stability, DSF | – | 25 µM | ΔTm | 0.35 °C
CSCC[C@H](NC(=O)[C@@H](NC(=O)[C@@H](N)Cc1ccc(O)cc1)C(C)C)C(=O)NCC(=O)N[C@@H](Cc1c[nH]cn1)C(=O)O | Melanocyte-stimulating hormone receptor (Mc1r, Mus musculus, UniProt Q01727) | cAMP, agonist | HEK293 | – | Emax | 60%
O=C(Nc1cccnn1)N1CCN([C@@H]2CCOc3cc(C(F)(F)F)ccc32)CC1 | Alpha-2B adrenergic receptor (ADRA2B, Homo sapiens, UniProt P18089) | ligand displacement | – | 20 µM | inhibition | 45%
C=CC(=O)N1CCC[C@@H](n2nc(-c3ccc(Oc4ccccc4)cc3)c3c(N)ncnc32)C1 | Dual specificity tyrosine-phosphorylation-regulated kinase 1B (DYRK1B, Homo sapiens, UniProt Q9Y463) | cell-free assay | – | 0.1 µM | remaining signal | 195%
COc1ncccc1-c1cnn2ccc(N3CCN(C(=O)OC(C)C)CC3)nc12 | Mitogen-activated protein kinase kinase kinase 15 (MAP3K15, Homo sapiens, UniProt Q6ZN16) | binding, competition with immobilised ligand | – | 1 µM | remaining binding | 86%
